Laboratory results: ChEMBL document CHEMBL1138524, “Structure-based discovery of triphenylmethane derivatives as inhibitors of hepatitis C virus helicase” (J Med Chem, 2009)
Calls of active or inactive are those of the source. No cut-off for these calls is given here.

Experiments:
Hepacivirus hominis [1] = assay: Inhibition of HCV NS3/4A helicase at 100 uM by FRET assay
Procedure, shortened: (§1)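 His-tagged NS3/4A (0.9 µg) preincubated with compound on ice for 15 min. Fluorescence (ex 485/em 518 nm) followed continuously and end-point minus start normalized to DMSO. Screened at 100 µM final.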

[2] = Inhibition of ATPase activity of HCV NS3/4A helicase by autoradiography; set-up: species or system Hepacivirus hominis
Procedure, shortened: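 ATP hydrolysis measured in 20 mM HEPES-KOH pH 7.0, 1.5 mM MgCl2, 2 mM DTT and 0.1 µg/mL poly-U, with [α-32P]ATP spanning 0.067-20 µM ATP. Reaction started by adding His-tagged NS3/4A (0.45 µg) and stopped with EDTA after 5 min. Products separated by PEI-cellulose TLC in 0.375 M K2PO4 pH 3.5 and quantified by autoradiography.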

[3] = Cytotoxicity against human HuH7 cells; type: cell-based, Huh-7
Hepacivirus hominis [4] = assay: Inhibition of HCV NS3/4A helicase assessed as blockade of ssRNA formation form dsRNA at 100 uM by PAGE
[5] = Inhibition of HCV NS3/4A helicase by FRET assay; set-up: species or system Hepacivirus hominis; procedure, shortened: as §1
Hepatitis C virus [6] = assay: Antiviral activity against HCV1b infected in human Ava5/Huh7 cells by replicon-cell assay; type: functional, organism-based, Hepacivirus hominis; settings: genotype 1b
Hepacivirus hominis [7] = assay: Inhibition of HCV NS3/4A helicase assessed as blockade of dsRNA binding to enzyme by gel mobility shift assay
Procedure, shortened: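 Gel mobility shift. NS3/4A (0.45 µg) preincubated with 100 µM compound in helicase buffer without ATP for 5 min at 37 °C. Then 0.66 pmol isotope-labeled partial dsRNA added for 15 min more. Complexes resolved on 4% polyacrylamide containing 5% glycerol and visualized by autoradiography.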

[8] = Ratio of CC50 for human HuH7 cells to EC50 for HCV1b; set-up: species or system Huh-7
[9] = Cytotoxicity against human Ava5/Huh7 cells assessed as reduction in cell growth at 5 uM after 5 days in absence of polypeptide synthesis blocker G418; type: cell-based; set-up: scale not given: the % may be the effect or the level left; settings: ava5/huh7, 120 h
[10] = Cytotoxicity against human Ava5/Huh7 cells assessed as reduction in cell growth at 5 uM after 5 days in presence of polypeptide synthesis blocker G418; type: cell-based; set-up: scale not given: the % may be the effect or the level left; settings: ava5/huh7, 120 h
Hepatitis C virus [11] = assay: Antiviral activity against HCV1b infected in human Ava5/Huh7 cells assessed as decrease in viral RNA level at 5 to 10 uM after 2 days by RT-PCR relative to control; type: functional, Hepacivirus hominis, genotype 1b; set-up: scale not given: the % may be the effect or the level left
Procedure, shortened: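 Ava.5/Huh-7 replicon cells (genotype 1b) seeded and grown 24 h in G-418-free DMEM, then exposed to 5, 10 or 20 µM compound for 24 or 48 h. Total RNA extracted and 1 µg reverse-transcribed with random decamers. SYBR Green real-time PCR run 40 cycles. HCV signal normalized to GAPDH and expressed relative to untreated replicon cells set at 1.0. Triplicate, averaged.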

inhibition (Hepacivirus hominis [1]) [%] | IC50 [2] [µM] | Activity (Hepacivirus hominis [4]) | IC50 [5] [µM] | EC50 (Hepatitis C virus [6]) [µM] | Activity (Hepacivirus hominis [7]) | SMILES | CC50 [3] [µM] | other results
15 |  |  |  |  |  | COc1ccc(C(C)(C)c2ccc(C(C)(c3ccc(OC)cc3)c3ccc(OC)cc3)cc2)cc1 |  | 
 | 25.1 | Active | 29.7 | > 50 | Dose-dependent effect | O=C(O)c1cc(Nc2ccc(C(Cl)(c3ccccc3)c3ccc(Nc4ccc(Cl)c(C(=O)O)c4)cc3)cc2)ccc1Cl | > 50 | 
30 |  |  |  |  |  | Nc1ccc(C(c2ccc(N)cc2)c2ccc(N)cc2)cc1 |  | 
 | > 100 | inactive | 12.6 | 0.69 | Dose-dependent effect | Cc1cc([C@@](O)(c2ccc(Nc3ccccc3)cc2)c2ccc(Nc3ccc(S(=O)(=O)[O-])cc3)cc2)ccc1N.[Na+] | 0.96 | Ratio CC50/EC50 [8]: 1.39
0 |  |  |  |  |  | CC(c1ccccc1)(c1ccc(Oc2ccc([N+](=O)[O-])cc2)cc1)c1ccc(Oc2ccc([N+](=O)[O-])cc2)cc1 |  | 
 | 23.8 | Active | 40 | > 50 | Dose-dependent effect | O=S(=O)(O)c1ccc(N=C2C=CC(=C(c3ccc(Nc4cccc(S(=O)(=O)O)c4)cc3)c3ccc(Nc4cccc(S(=O)(=O)O)c4)cc3)C=C2)cc1 | > 50 | 
 |  |  | 10.1 | 2.72 |  | CC(C)(c1ccc(C(C)(c2ccc(O)c(Br)c2)c2ccc(O)c(Br)c2)cc1)c1ccc(O)c(Br)c1 | 10.5 | Ratio CC50/EC50 [8]: 3.86; Activity [9]: 20%; Activity [10]: 50%; Activity (Hepatitis C virus [11]): 40%
46 |  |  |  |  |  | COc1ccc(-c2cc(-c3ccc(N(C)C)cc3)nc(NS(=O)(=O)c3ccc(N)cc3)n2)cc1 |  | 

SMILES | inhibition (Hepacivirus hominis [1]) [%] | IC50 [2] [µM] | Activity (Hepacivirus hominis [4]) | IC50 [5] [µM] | EC50 (Hepatitis C virus [6]) [µM] | Activity (Hepacivirus hominis [7]) | CC50 [3] [µM] | other results
CC(C)(c1ccc(O)cc1)c1ccc(C(C)(c2ccc(O)cc2)c2ccc(O)cc2)cc1 |  | 25.9 | Active | 13.9 | 8.37 | Dose-dependent effect | 12.7 | Ratio CC50/EC50 [8]: 1.51
CC(c1ccc(O)cc1)(c1ccc(O)cc1)c1ccc(O)cc1 | 39 |  |  |  |  |  |  | 
CC(c1ccccc1)(c1ccc(O)cc1)c1ccc(O)cc1 | 43 |  |  |  |  |  |  | 
CC(C)(c1ccc(O)cc1)c1ccc(C(C)(C)c2ccc(O)cc2)cc1 |  |  |  | 60.7 |  |  |  | 
